In ChEMBL document CHEMBL6177937, “Design, synthesis, and biological evaluation of novel thiazole derivatives as PI3K/mTOR dual inhibitors” (RSC Med Chem, 2024):

Experiments:
Format in all cases: functional
[1] = test system: SR; assay: Growth inhibition of human SR cells measured after 48 hrs by SRB assay
In short: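 NCI 60-line SRB screen: cells seeded […], grown 24 h at 37°C, 5% CO2, then exposed 48 h to five concentrations (10-fold or ½-log dilutions from DMSO stock). Adherent cells fixed with cold TCA (final 10%), suspension cells with 80% TCA (final 16%); SRB stained, read at 515 nm. GI50 from time-zero, control and treated absorbances.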

[2] = test system: HL-60; assay: Cell cycle arrest in human HL-60 cells assessed as decrease in accumulation of cells at S-phase at 2.32 uM measured after 24 hrs by propidium iodide staining based flow cytometry relative to control; design: scale not given: the % may be the effect or the level left
[3] = test system: HL-60; assay: Cell cycle arrest in human HL-60 cells assessed as increase in accumulation of cells at G0/G1-phase at 2.32 uM measured after 24 hrs by propidium iodide staining based flow cytometry relative to control
[4] = test system: HL-60; assay: Cell cycle arrest in human HL-60 cells assessed as decrease in accumulation of cells at S-phase at 2.29 uM measured after 24 hrs by propidium iodide staining based flow cytometry relative to control; design: scale not given: the % may be the effect or the level left
[5] = test system: HL-60; assay: Cell cycle arrest in human HL-60 cells assessed as decrease in accumulation of cells at G2/M-phase at 2.29 uM measured after 24 hrs by propidium iodide staining based flow cytometry relative to control; design: scale not given: the % may be the effect or the level left
[6] = test system: HL-60; assay: Cell cycle arrest in human HL-60 cells assessed as increase in accumulation of cells at G0/G1-phase at 2.29 uM measured after 24 hrs by propidium iodide staining based flow cytometry relative to control

| SMILES | GI50 [1] | TGI [1] | CC50 ([1]; read-out: LC50 (the source's name)) | Activity [2] | fold change (FC) [3] | Activity [4] | Activity [5] | fold change (FC) [6] |
| --- | --- | --- | --- | --- | --- | --- | --- | --- |
| CCOc1cc(/C=N/Nc2nc(-c3cccc([N+](=O)[O-])c3)cs2)ccc1O | 3.07 µM | > 100 µM | > 100 µM | 2.5% | 1.28 |  |  |  |
| O=[N+]([O-])c1cc(/C=N/Nc2nc(-c3ccc(Cl)cc3)cs2)ccc1Cl |  |  |  |  |  | 7.3% | 12.8% | 1.13 |
